Source: PubChem BioAssay
The list is not random: actives were taken first. Their share in the collection is about 1.6%.
MT1-MMP act inh – MT1-MMP (human) activation inhibition | 360,000 tested, 0.061% active | HT1080 RFP-PRO-GFP cells, GFP/RFP ratio fluorescence, overnight; percent of plate control window, DMSO zero | P50281 | GFP/RFP ratio change, % at 20 µM | AID 651647;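 active means GFP/RFP ratio change of at least 30% with cell ATP level not reduced by more than half and red fluorescence within 50% of control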
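Compound: 20 µM single dose, 1% DMSO / System: HT1080 RFP-PRO-GFP cells / Controls: DMSO and RFP-L50D-GFP cell wells / Read-out basis: GFP/RFP fluorescence ratio / Schedule: overnight compound exposure at 37 °C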
ADAM10 inh – inhibitors of human ADAM10. 370,000 tested, 0.62% active. recombinant ADAM10, EDANS/DABCYL FRET peptide cleavage, 3 h. inhibition, % at 7 µM;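 active means inhibition above a per-campaign cutoff equal to the mean of compounds falling between control-based bounds plus 3 SD, cut at about 20% in these data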
ADAM17 inh – inhibitors of human ADAM17; recombinant ADAM17, EDANS/DABCYL FRET peptide cleavage; P78536; 370,000 tested, 0.83% active; inhibition, % at 6.95 µM;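 active means inhibition above the mean of compounds lying between control limits plus 3 SD, set per campaign, cut at about 8.5% in these data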
Tn7 DDE FP – disrupts Tn7 cyclic peptide binding to fibrin D-Dimer-E complex | P02675 | FP displacement of FITC-Tn7 peptide from fibrin DD(E); 0% = median of compound wells per plate | inhibition, % at 8.3 µM | 370,000 tested, 0.13% active | AID 720508;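 active means inhibition above the mean of compounds falling within the control limits plus 3 SD of them, cut at about 14% in these data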
Target sequence (P02675 whole entry, looked up): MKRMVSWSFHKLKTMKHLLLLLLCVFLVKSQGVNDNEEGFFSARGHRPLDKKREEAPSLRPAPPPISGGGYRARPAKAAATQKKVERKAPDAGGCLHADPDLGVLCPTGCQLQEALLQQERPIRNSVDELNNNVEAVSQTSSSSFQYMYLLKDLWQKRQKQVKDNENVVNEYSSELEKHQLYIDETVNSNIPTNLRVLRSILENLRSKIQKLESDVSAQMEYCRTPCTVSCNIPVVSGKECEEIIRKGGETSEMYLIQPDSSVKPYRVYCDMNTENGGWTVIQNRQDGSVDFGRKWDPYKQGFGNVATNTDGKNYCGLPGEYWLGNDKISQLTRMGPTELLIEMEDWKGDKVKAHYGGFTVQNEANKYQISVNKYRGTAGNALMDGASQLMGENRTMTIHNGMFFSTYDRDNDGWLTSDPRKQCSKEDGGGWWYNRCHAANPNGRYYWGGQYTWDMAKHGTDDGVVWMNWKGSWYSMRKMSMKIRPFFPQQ
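Assay system: Human fibrin DD(E) protein | Medium: Tris buffer with calcium and detergent, pH 7.8 | Reagent: 0.1 µM fluorescent Tn7 | Compound dosing: Single point at 8.3 µM | Times: 10 min preincubation, 3 h with tracer, room temperature | Detection: Fluorescence polarization of the labelled Tn7 tracer | Controls: Aha-Tn7 high control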
Tn6 DDE FP – disrupts Tn6 cyclic peptide binding to fibrin D-Dimer-E complex; inhibition, % at 8.3 µM; 370,000 tested, 0.21% active; Fibrin DD(E) TRITC-Tn6 fluorescence polarization displacement;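 active means inhibition above a per-campaign cutoff: mean of compounds within control limits plus 3 SD, cut at about 15% in these data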
MT1-MMP conf – MT1-MMP (human) activation inhibition, single-concentration validation | 200 tested, 10% active | inhibition, % at 20 µM | shares compounds with MT1-MMP act inh | HT1080 RFP-PRO-GFP cells, GFP and RFP fluorescence ratio, overnight;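 active means inhibition of at least 50% in the primary cell screen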
Hits are given with their value; . = inactive; / = no result shown.

SMILES	MT1-MMP act inh	ADAM10 inh	ADAM17 inh	Tn7 DDE FP	Tn6 DDE FP	MT1-MMP conf
O=[N+]([O-])c1ccc(N2CCCCC2)s1	32	.	.	.	.	.
CCOc1cc(/C=C2\C(=O)N(c3nc(-c4ccc(Br)cc4)cs3)N=C2c2ccccc2)ccc1O	63	/	/	/	/	.
COc1ccc(Br)cc1CNc1ccc(O)cc1	52	.	.	.	.	.
O=S1(=O)c2ccc(Br)cc2OC[C@H](Cc2ccccc2)N1Cc1cn(Cc2ccc(F)cc2)nn1	/	.	.	.	.	/
O=[N+]([O-])c1cc(S(=O)(=O)Nc2ccccc2)ccc1N1CCN(c2ccc(O)cc2)CC1	.	.	.	.	.	/
O=C(CSc1nnc(COc2ccccc2)n1-c1ccc(Cl)cc1)Nc1ccc(OCc2ccccc2)cc1	/	.	.	.	.	/
COc1ccccc1CN1CCN(Cc2ccco2)CC1	.	.	.	.	.	/
COc1cccc(-c2cnc(C(O)c3ccc(F)cc3C)[nH]2)c1 (configuration not stated)	.	.	.	.	.	/
O=C(NCc1ccco1)c1ccc(F)c(S(=O)(=O)N2CCCCC2)c1	.	.	.	.	.	/
O=C(NCCc1ccccc1F)c1ccc(Sc2ccccc2Cl)c([N+](=O)[O-])c1	/	.	.	.	.	/
CSC1=NSC2=NC(=O)/C(=C\c3cccs3)C(=N)N12	35	.	.	.	.	.
O=C(c1ccncc1)N1N=C(c2ccc(Br)cc2)CC1c1ccccc1O (configuration not stated)	.	.	.	.	.	/
CC1CN(C(=O)c2ccccc2)CCC1=NO (configuration not stated)	/	.	.	.	.	/
CCCS(=O)(=O)NCc1ccc2c(c1)cc(C)n2C	34	.	.	.	.	.
CN(CC(=O)Nc1cc([N+](=O)[O-])ccc1Cl)Cc1ccc(Br)cc1	36	.	.	.	.	.
Cc1cc2cc(CNC(=O)c3ccc(S(=O)(=O)N4CCCCC4)cc3)ccc2n1C	40	.	.	.	164	.
COc1cc(NS(=O)(=O)c2ccc(C)cc2)c2c(c1N)C(=O)c1ccccc1C2=O	47	.	.	.	.	.
COc1ccccc1NC(=S)NCc1ccc2c(c1)cc(C)n2C	41	.	.	.	.	.
CC(C)[C@@H](C)/C=C/[C@@H](C)[C@H]1CC[C@@H]2[C@]1(C)CCC1[C@]23C=C[C@]2(C[C@@H](O)CC[C@]12C)N(C(=O)Cc1ccccc1)O3 (some centres not stated)	/	.	.	.	.	/
CCCCC(=O)NCc1ccc2c(c1)cc(C)n2C	47	.	.	.	.	.
Cc1cc2cc(CNC(=S)NCc3ccccc3)ccc2n1C	46	.	.	.	.	.
O=C(/C=C(\c1ccccc1)n1cncn1)c1ccccc1	.	.	.	.	.	/
Cc1ccc(-c2nnc(SCC(=O)Nc3ccc4c(c3)OCCO4)n2-c2ccc(C)cc2)cc1	/	.	.	.	.	/
Cc1c(C(=O)O)c(O)cc2c1C(=O)c1c(O)c([C@@H]3O[C@H](CO)[C@@H](O)[C@H](O)[C@H]3O)c(O)c(O)c1C2=O	50	.	.	.	18	.
CN1C2=N[C@H](c3ccccc3Br)CC(=O)N2/C(=C\c2ccccc2)[C@@H]1c1ccccc1	/	.	.	.	.	/
SMILES	MT1-MMP act inh	ADAM10 inh	ADAM17 inh	Tn7 DDE FP	Tn6 DDE FP	MT1-MMP conf
O=C(N/N=C/C1CC=CCC1)c1cc2ccccc2cc1O (configuration not stated)	35	.	.	.	.	.
COc1cccc2[nH]c3c(N4CCCCC4)ncnc3c12	32	.	.	.	.	.
COc1ccccc1C(=O)NCCC(=O)Nc1ccc(S(=O)(=O)N2C(C)CCCC2C)cc1 (configuration not stated)	.	.	.	.	.	/
CCOc1cc(CCNC(=O)c2cc3ccsc3n2C)ccc1OC	/	.	.	.	.	/
C=CCCC1CN(Cc2ccc(OC)cc2)S(=O)(=O)c2c(Oc3ccc(C)cc3)cccc2O1 (configuration not stated)	/	.	.	.	.	/
Cc1ccc(S(=O)(=O)N2CCCCC2)cc1NC(=O)COC(=O)C1CC1	.	.	.	.	.	/
C/C(=N\Nc1nc2ccccc2[nH]1)c1ccc([N+](=O)[O-])cc1	51	.	.	.	.	.
Cc1cc(C)c(S(=O)(=O)/N=C2\C=C(NS(=O)(=O)c3ccccc3)C(=O)c3ccccc32)c(C)c1	41	.	.	.	.	.
O=S1(=O)N[C@H](Cc2ccccc2)COc2cccc(F)c21	/	.	.	.	.	/
CCC(C)N(C(=O)CSc1nnc(-c2cc(OC)c(OC)c(OC)c2)o1)C(C)CC (configuration not stated)	/	.	.	.	.	/
C=CCNC(=S)N1C[C@H]2CON(C)[C@H]2C[C@H]1c1ccccc1Br	/	.	.	.	.	/
Cc1ccc(CN2C(=O)[C@@H]3Cc4c([nH]c5ccccc45)C(C)(C)N3C2=O)cc1	.	.	.	.	.	/
CC(=O)CC[C@@H]1CC[C@]2(CCCN(C(=O)C3CCCC3)C2)O1	/	.	.	.	.	/
CCN1C(=O)/C(=C2\C=Cc3ccccc3N2CC)SC1=S	99	.	.	.	.	.
O=C(/C=C(\c1ccc(Cl)cc1)n1cncn1)c1ccc(Cl)cc1	31	/	/	/	/	.
O=C(NCc1ccco1)c1cc(-c2ccccc2)nn1CC1CC(c2cccnc2)=NO1 (configuration not stated)	.	.	.	.	.	/
O=S(=O)(O)c1cc(O)c(N=Nc2ccc(O)cc2O)c2ccccc12	64	.	.	.	.	50
CN(CCCC(=O)O)c1ccc(N=Nc2ccc([N+](=O)[O-])cc2)cc1	53	.	.	.	.	.
CC(C)(C)OC(=O)NCc1ccc(NC(=O)c2nc[nH]c2C(=O)NCCNC(=O)c2[nH]cnc2C(=O)Nc2ccc(CNC(=O)OC(C)(C)C)cc2)cc1	.	/	/	/	/	/
C[C@H](CO)N1C[C@H](C)[C@@H](CN(C)S(=O)(=O)c2ccc(F)cc2)Oc2ccc(NC(=O)CCN3CCOCC3)cc2C1=O	32	.	.	.	.	.
Cc1ccccc1NC(=O)[C@@H]1CCCN1S(=O)(=O)c1cccc2cccnc12	/	.	.	.	.	/
Clc1ccc(CN2CCN(N=Cc3cccc(OCc4ccccc4)c3)CC2)cc1	/	.	.	.	.	/
COC(=O)[C@]12C[C@H](CC(=O)NCc3cccc(C(F)(F)F)c3)C(=O)N(Cc3ccccc3)C1=C[C@H](C(C)C)O[C@@H]2C1CC1	/	.	.	.	.	/
C[C@H]1[C@H](NC(=O)c2ccc(Cl)c(C(F)(F)F)c2)CC[C@@]23CCCN2C(=O)CCC[C@@H]13	/	.	.	.	.	/
CCC(=O)N1CCC1(C)C(=O)Nc1ccc(F)cc1 (configuration not stated)	34	.	.	.	.	.
Cc1[nH]n(-c2ccccc2)c(=O)c1N=Nc1nccs1	32	.	.	.	.	.
O=C(NCCCn1ccnc1)c1cccnc1	32	.	.	.	.	.
